Data set [1] concerns the target T1, transfected human CRF1 receptors in HEK293T cells (Homo sapiens, UniProt P34998).
T1 sequence (P34998 24-415): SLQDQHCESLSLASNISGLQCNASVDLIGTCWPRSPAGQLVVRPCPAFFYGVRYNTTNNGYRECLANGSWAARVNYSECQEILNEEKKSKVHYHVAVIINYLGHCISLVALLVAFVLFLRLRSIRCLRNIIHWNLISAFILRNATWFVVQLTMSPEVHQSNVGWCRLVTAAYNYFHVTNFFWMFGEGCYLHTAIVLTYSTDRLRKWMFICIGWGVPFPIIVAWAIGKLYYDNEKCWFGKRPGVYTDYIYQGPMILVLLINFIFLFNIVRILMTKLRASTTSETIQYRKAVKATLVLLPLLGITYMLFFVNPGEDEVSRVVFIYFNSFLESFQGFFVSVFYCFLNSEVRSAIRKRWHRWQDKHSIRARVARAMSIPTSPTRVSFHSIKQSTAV
In words: In vitro competition binding assay at 23 °C vs. [125I]-Tyr0-sauvagine. Conditions: for Ki: Ki (nM) ± SEM, vs. [125I]-Tyr0-sauvagine, HEK293T cell membranes. Summed up:
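Human CRF1 plasmid transiently lipofected into HEK293T (DMEM, 10% FBS, grown to 75% confluency); cells harvested 48 h post-transfection; membranes homogenized in pH 7.2 HEPES/MgCl2/EGTA/BSA/aprotinin buffer. ~80 pM [125I]sauvagine plus test compound (10−13–10−5 M final), 2 h, 23 °C; filtered over polyethyleneamine-soaked filters and cold-washed. Triplicates; Ki by one-site competition fit (Kd 0.5 nM); ratios from Ki values.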

Data set [2] addresses CRF1 receptor. Conditions: read-out: Ki, previously reported value; cited from earlier work.
Data set [3] deals with CRF1 receptor. The experiment in a line: Non-human primate microPET imaging. Format: in vivo, male cynomolgus monkey. Conditions: anesthetized cynomolgus monkey. Summed up: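 Male cynomolgus monkey on a Siemens MicroPET Focus 220. A Co-57 point-source transmission scan was used for attenuation correction. F-18 radiotracer given by saphenous vein injection, then dynamic imaging for 120 min.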

Another data set is described as follows: Rat microPET imaging. Format: in vivo, male Sprague-Dawley rat. Conditions: anesthetized rat. Summed up: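 One male Sprague-Dawley rat on an Inveon microPET/CT: isoflurane induction at 3–4%, maintained at 1–1.5% by nose cone. Prone, warmed with circulating air; Co-57 transmission scan for attenuation correction. F-18 radiotracer given by tail vein injection, then dynamic imaging for 60 min.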

Molecules are shown by their SMILES.

Usually Ki stands for the dissociation constant of the complex between target and ligand, obtained from inhibition or displacement.

On to `Cc1cc(N(C)CCOCCF)n2nc(C)c(-c3ccc(Cl)cc3Cl)c2n1` [Compound 26, 3-(2,4-dichlorophenyl)-N-(2-(2-fluoroethoxy)ethyl)-N,2,5-trimethylpyrazolo[1,5-a]pyrimidin-7-amine], for which, in data set [1] (23 °C), the “decrease in affinity relative to compounds 27, 28, 29 and 30” value is at least 10 fold; the Ki was found to be 12.4 ± 1.06 nM. Further, in data set [1] (ratio of Ki values, Table 1), the “fold loss of affinity relative to 29” value is ~ 26 fold, the “fold loss of affinity upon changing 28 to 26” value is around 12 fold and the “fold lower binding affinity than 27 or 28” value is 10 – 12 fold.

On to `CCCN(CCC)c1cc(C)nc2c(-c3ccc(Cl)cc3Cl)c(C)nn12` [Compound 21, 3-(2,4-dichlorophenyl)-2,5-dimethyl-N,N-dipropylpyrazolo[1,5-a]pyrimidin-7-amine], for which the Ki in data set [1] (23 °C) is 0.47 ± 0.08 nM.

In data set [1] (23 °C), `Cc1cc(N(C)CCCCF)n2nc(C)c(-c3ccc(Cl)cc3Cl)c2n1` [Compound 28, 3-(2,4-dichlorophenyl)-N-(4-fluorobutyl)-N,2,5-trimethylpyrazolo[1,5-a]pyrimidin-7-amine] returned a Ki of 1.07 ± 0.21 nM. Moreover, the “fold loss of affinity relative to 29” value in data set [1] (ratio of Ki values, Table 1) is ~ 2.3 fold.

`CCCCN(CC)c1cc(C)nc2c(-c3ccc(Cl)cc3Cl)c(C)nn12` [Compound 22, N-butyl-3-(2,4-dichlorophenyl)-N-ethyl-2,5-dimethylpyrazolo[1,5-a]pyrimidin-7-amine]: the figures for the Ki (in data set [1] (23 °C); on CRF1 receptor [2]) were 0.46 ± 0.06 nM and 900 ± 100 pM, respectively.

With `[2H]C([2H])([18F])C([2H])([2H])C([2H])([2H])C([2H])([2H])N(C)c1cc(C)nc2c(-c3ccc(Cl)cc3Cl)c(C)nn12` [[^18F]28-d8, 3-(2,4-dichlorophenyl)-N-(4-[^18F]fluorobutyl-1,1,2,2,3,3,4,4-d8)-N,2,5-trimethylpyrazolo[1,5-a]pyrimidin-7-amine], in the data set with CRF1 receptor [3] (microPET TACs), the “brain uptake and washout compared with the other radiotracers” value is “very similar to that of [^18F]28”; the “radioactivity uptake in the skull and sphenoid region / defluorination” value is “reduced somewhat relative to [^18F]28 but defluorination was not completely prevented”.

Take `Cc1cc(N(C)CCOCC[18F])n2nc(C)c(-c3ccc(Cl)cc3Cl)c2n1` [[^18F]26, 3-(2,4-dichlorophenyl)-N-(2-(2-[^18F]fluoroethoxy)ethyl)-N,2,5-trimethylpyrazolo[1,5-a]pyrimidin-7-amine]: in the data set on CRF1 receptor [3] (microPET TACs), the “brain uptake and washout compared with the other radiotracers” value was “entered the brain more rapidly and washed out more rapidly”; the “radioactivity uptake in the skull and sphenoid region / defluorination” value was “rapid uptake and then a steady washout”.

Consider `CCN(CCOCCF)c1cc(C)nc2c(-c3ccc(Cl)cc3Cl)c(C)nn12` [Compound 27, 3-(2,4-dichlorophenyl)-N-ethyl-N-(2-(2-fluoroethoxy)ethyl)-2,5-dimethylpyrazolo[1,5-a]pyrimidin-7-amine], for which, in data set [1] (23 °C), the Ki came to 1.17 ± 0.07 nM. Moreover, the “fold loss of affinity relative to 29” value in data set [1] (ratio of Ki values, Table 1) is ~ 2.5 fold.

Consider `CCN(CCOCC[18F])c1cc(C)nc2c(-c3ccc(Cl)cc3Cl)c(C)nn12` [[^18F]27, 3-(2,4-dichlorophenyl)-N-ethyl-N-(2-(2-[^18F]fluoroethoxy)ethyl)-2,5-dimethylpyrazolo[1,5-a]pyrimidin-7-amine], for which, in the data set with CRF1 receptor [3] (microPET TACs), the “radioactivity uptake in the skull and sphenoid region / defluorination” value is “rapid uptake and then a steady washout”; the “specific binding in brain (high vs low CRF1 receptor density regions)” value is reported as “little or no specific binding”; the “time of peak brain uptake” value fell in the range of 5 to 15 min.

`CCN(CCCCF)c1cc(C)nc2c(-c3ccc(Cl)cc3Cl)c(C)nn12` [Compound 29, 3-(2,4-dichlorophenyl)-N-ethyl-N-(4-fluorobutyl)-2,5-dimethylpyrazolo[1,5-a]pyrimidin-7-amine]: the Ki in data set [1] (23 °C) turned out to be 0.47 ± 0.1 nM.

Take `Cc1cc(N(C)CCCC[18F])n2nc(C)c(-c3ccc(Cl)cc3Cl)c2n1` [[^18F]28, 3-(2,4-dichlorophenyl)-N-(4-[^18F]fluorobutyl)-N,2,5-trimethylpyrazolo[1,5-a]pyrimidin-7-amine]: in the data set “Rat microPET imaging” (at 3 min, tail vein injection), the “liver uptake (SUV)” value is on record as 5.4 SUV. Further, the “brain uptake (SUV)” value in the data set “Rat microPET imaging” (at 5 min, tail vein injection) was determined as 2 SUV. Moreover, in “Rat microPET imaging” (microPET), the brain penetrance entry was “brain penetrance was achieved” and the “stability to defluorination (bone visualization)” value is listed as “stable to defluorination”. The brain penetrance result with CRF1 receptor [3] (microPET) is “brain penetrance was achieved”. Moreover, in the data set on CRF1 receptor [3] (microPET TACs), the “radioactivity uptake in the skull and sphenoid region / defluorination” value is “high radioactivity uptake in the skull, and sphenoid bone and/or sphenoid sinus, suggests defluorination”; the “specific binding in brain (high vs low CRF1 receptor density regions)” value is given as “little or no specific binding”.

`Cc1cc(N(CCF)CCCCF)n2nc(C)c(-c3ccc(Cl)cc3Cl)c2n1` [Compound 30, 3-(2,4-dichlorophenyl)-N-(4-fluorobutyl)-N-(2-fluoroethyl)-2,5-dimethylpyrazolo[1,5-a]pyrimidin-7-amine] came in with a Ki in data set [1] (23 °C) of 0.59 ± 0.04 nM.

Take `CCN(CCCC[18F])c1cc(C)nc2c(-c3ccc(Cl)cc3Cl)c(C)nn12` [[^18F]29, 3-(2,4-dichlorophenyl)-N-ethyl-N-(4-[^18F]fluorobutyl)-2,5-dimethylpyrazolo[1,5-a]pyrimidin-7-amine]: in the data set on CRF1 receptor [3] (microPET TACs), the “brain uptake and washout compared with the other radiotracers” value is “the overall amount of uptake was less”; the “radioactivity uptake in the skull and sphenoid region / defluorination” value is “less than that of [^18F]28 and [^18F]28-d8”. The “fold stronger binding affinity relative to [18F]28” value in data set [1] is recorded as ~ 2 fold.

Source of the values: article PMC4516694 (Bioorganic & medicinal chemistry, 2015).
